Columns and labels:
Assay type in all cases: functional
[1] = system: MCF7; test: Cytotoxicity against human MCF7 cells assessed as growth inhibition after 48 hrs by SRB assay
In short: (§1)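 NCI 60-cell-line screen, five-dose stage: each cell line exposed for 48 h to five concentrations spanning five log steps; cellular protein measured by sulforhodamine B colorimetry. A time-zero cell control and plates without drug are used to derive GI50, TGI and LC50 from log-concentration dose-response curves.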

[2] = system: HOP-62; test: Cytotoxicity against human HOP62 cells assessed as growth inhibition after 48 hrs by SRB assay
In short: (§2)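 NCI 60-cell-line five-dose screen at […]. Drug exposure was 48 h, followed by sulforhodamine B protein staining. GI50, TGI and LC50 were calculated against a time-zero control and untreated plates, with dose–response curves plotted from log10 concentration.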

[3] = system: HT-29; test: Cytotoxicity against human HT-29 cells assessed as cell growth at 10 uM after 48 hrs by SRB assay; details: HT-29, 48 h, read-out: Activity
[4] = system: CAKI-1; test: Cytotoxicity against human CAKI-1 cells assessed as cell growth at 10 uM after 48 hrs by SRB assay; details: CAKI-1, 48 h, read-out: Activity
[5] = (§3) Cytotoxicity against human OVCAR4 cells assessed as growth inhibition after 48 hrs by SRB assay; details: OVCAR-4, 48 h; in short: as §1
[6] = system: OVCAR-4; test: as §3; in short: as §1
[7] = system: Malme-3M; test: Cytotoxicity against human MALME-3M cells assessed as growth inhibition after 48 hrs by SRB assay; in short: as §2
[8] = system: SK-OV-3; test: Cytotoxicity against human SKOV3 cells assessed as growth inhibition after 48 hrs by SRB assay; in short: as §1
[9] = system: SNB-19; test: Cytotoxicity against human SNB19 cells assessed as growth inhibition after 48 hrs by SRB assay
In short: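 NCI 60-cell-line screen, two stages. Five-dose testing at […]. Cellular protein measured by sulforhodamine B colorimetry after 48 h drug exposure. A time-zero control and drug-free plates are used to derive GI50, TGI and LC50 from dose-response curves plotted as log10 concentration per cell line.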

[10] = system: HCT-116; test: Cytotoxicity against human HCT116 cells assessed as growth inhibition after 48 hrs by SRB assay; in short: as §2
[11] = system: A498; test: Cytotoxicity against human A498 cells assessed as growth inhibition after 48 hrs by SRB assay; in short: as §2
[12] = system: OVCAR-3; test: Cytotoxicity against human OVCAR3 cells assessed as growth inhibition after 48 hrs by SRB assay; in short: as §1
[13] = system: IGROV-1; test: Cytotoxicity against human IGROV1 cells assessed as growth inhibition after 48 hrs by SRB assay; in short: as §2
[14] = system: LOX IMVI; test: Cytotoxicity against human LOXIMVI cells assessed as growth inhibition after 48 hrs by SRB assay; in short: as §2
[15] = system: MDA-MB-468; test: Cytotoxicity against human MDA-MB-468 cells assessed as cell growth at 10 uM after 48 hrs by SRB assay; details: MDA-MB-468, 48 h, read-out: Activity
In short: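 First stage of the NCI 60 human tumour cell line screen: a single dose is tested against every line. Cell growth is read as cellular protein by sulforhodamine B colorimetry after 48 h of drug exposure, with reference to a time-zero control and to untreated plates.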

With `CCSc1nc2ccc3c(c2[nH]1)C(=O)c1ccccc1C3=O` the “growth inhibition (GI)” value [1] was “Dose-dependent effect”, the GI50 ([1]; MCF7, 48 h) was 4.84 µM and the LC50 (concentration killing 50% of cells) ([1]; MCF7, 48 h) was greater than 100 µM. The TGI ([1]; MCF7, 48 h) was greater than 100 µM, the “growth inhibition (GI)” value [2] was “Dose-dependent effect” and the GI50 ([2]; HOP-62, 48 h) was 25.9 µM. For the same compound, the LC50 (concentration killing 50% of cells relative to time zero) ([2]; HOP-62, 48 h) was greater than 100 µM, the TGI ([2]; HOP-62, 48 h) was greater than 100 µM and the growth at 10 µM [3] was 75.2%. The growth at 10 µM [4] was -8.01%, the GI50 [5] was 3.17 µM and the LC50 (concentration killing 50% of cells) [5] was greater than 100 µM. The TGI [5] was greater than 100 µM, the “growth inhibition (GI)” value [6] was “Dose-dependent effect” and the GI50 [7] was 3.58 µM. The TGI [7] was 94 µM, the “growth inhibition (GI)” value [7] was “Dose-dependent effect” and the CC50 ([7]; read-out: LC50 (the source's name)) was greater than 100 µM. The “growth inhibition (GI)” value [8] was “Dose-dependent effect”, the GI50 ([8]; SK-OV-3, 48 h) was 3.8 µM and the LC50 (concentration killing 50% of cells present at time zero) ([8]; SK-OV-3, 48 h) was greater than 100 µM. For the same compound, the TGI ([8]; SK-OV-3, 48 h) was greater than 100 µM, the “growth inhibition (GI)” value [9] was “Dose-dependent effect” and the GI50 ([9]; SNB-19, 48 h) was greater than 100 µM. The LC50 ([9]; SNB-19, 48 h) was greater than 100 µM, the TGI ([9]; SNB-19, 48 h) was greater than 100 µM and the “growth inhibition (GI)” value [10] was “Dose-dependent effect”. For the same compound, the GI50 ([10]; HCT-116, 48 h) was 5.59 µM, the LC50 ([10]; HCT-116, 48 h) was greater than 100 µM and the TGI ([10]; HCT-116, 48 h) was greater than 100 µM. For the same compound, the “growth inhibition (GI)” value [11] was “Dose-dependent effect”, the GI50 ([11]; A498, 48 h) was 4.7 µM and the TGI ([11]; A498, 48 h) was greater than 100 µM. For the same compound, the CC50 ([11]; A498, 48 h, read-out: LC50 (the source's name)) was greater than 100 µM, the “growth inhibition (GI)” value [12] was “Dose-dependent effect” and the GI50 ([12]; OVCAR-3, 48 h) was 10.2 µM. For the same compound, the LC50 (50% lethal concentration) ([12]; OVCAR-3, 48 h) was greater than 100 µM, the TGI ([12]; OVCAR-3, 48 h) was greater than 100 µM and the “growth inhibition (GI)” value [13] was “Dose-dependent effect”. The GI50 ([13]; IGROV-1, 48 h) was 2.38 µM, the LC50 ([13]; IGROV-1, 48 h) was greater than 100 µM and the TGI ([13]; IGROV-1, 48 h) was greater than 100 µM. For the same compound, the GI50 [14] was 6 µM, the LC50 [14] was greater than 100 µM and the TGI [14] was greater than 100 µM. For the same compound, the “growth inhibition (GI)” value [14] was “Dose-dependent effect” and the growth at 10 µM [15] was 35.4%.

From ChEMBL document CHEMBL3120102, “Structure-based design, synthesis and biological evaluation of novel anthra[1,2-d]imidazole-6,11-dione homologues as potential antitumor agents” (2013)
